Consider 96 molecules from ChEMBL document CHEMBL4513216, “Probing the Open Global Health Chemical Diversity Library for Multistage-Active Starting Points for Next-Generation Antimalarials” (ACS Infect Dis, 2020).

A short description of the data set: Toxicity liver stage against HepG2, at 10uM. The arrangement: test concentration 10 uM, cell line HepG2-A16-CD81EGFP. The settings on record: human, HepG2-A16-CD81EGFP cells; read-out: INHIBITION
Type of data set: cell-based. An outline of the steps:
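Uninfected HepG2-A16-CD81EGFP cells, 3 × 10^3 per well, 1536-well, plated on prespotted compound at 10 μM final, parasite-free screening media added to match infected plates; puromycin 10 μM positive, DMSO 0.5% negative; run in parallel with 48 h PbLuc assay at 37 °C, 5% CO2; viability by CellTiter-Glo luminescence, normalized to controls.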
For the molecule `CN(Cc1cccnc1)C1CC2(CCN(Cc3ccccn3)CC2)C1`, the cytotoxicity at 10 µM is -84%.

With `O=C(c1ccc(F)cc1)N1C[C@@H]2CCN(c3cccnc3)C[C@@H]2C1`, the cytotoxicity at 10 µM was -78.4%.

On to `Cc1nn(C)c(C)c1-c1cc(-c2cc(CC(=O)O)cs2)nc(N)c1C#N`, for which the cytotoxicity at 10 µM was 0.701%.

On to `COCC(=O)N1CCN(C(=O)Cc2cccs2)[C@H]2CS(=O)(=O)C[C@H]21`, for which the cytotoxicity at 10 µM came to 2.21%.

On to `CSc1ccc(CN(C)Cc2noc(C(C)(C)C)n2)cc1`, for which the cytotoxicity at 10 µM is -8.58%.

Take `Cc1nc(CC(=O)N2CCCC[C@H](N(C)C)C2)cs1`: the cytotoxicity at 10 µM was 8.27%.

For `O=C(NCc1cncc2c1CCN(Cc1ccc(F)cc1)C2)C1CC1`, the cytotoxicity at 10 µM was -3.26%.

`Cn1cc(N2CCCC(SCc3nc(C4CC4)no3)C2=O)cn1` (stereo unspecified): the cytotoxicity at 10 µM stood at 21.8%.

Consider `COCCN(Cc1ccco1)c1ncc(C#N)cc1Cl`, for which the cytotoxicity at 10 µM is -2.66%.

As for `COCCNC(=O)c1cc(F)ccc1NS(C)(=O)=O`, the cytotoxicity at 10 µM is -1.23%.

As for `CN(Cc1ccccc1)C(=O)CCN1C[C@H](C2CC2)[C@@H](N(C)C)C1`, the cytotoxicity at 10 µM was -1.21%.

As for `CCc1cnc(NC(=O)NC2CCN(C3CCCC3)CC2)s1`, the cytotoxicity at 10 µM was -7.27%.

Turning to `O=C(CCc1cn[nH]c1)N1C[C@H](CO)C[C@H](CN2CCOCC2)C1`, the cytotoxicity at 10 µM was 2.72%.

As to `Cc1cc(C)n(CC2CCCN2CC(=O)Nc2nncs2)n1` (stereo unspecified), the cytotoxicity at 10 µM came out at 12.1%.

For the molecule `CN(C)C(=O)N1C[C@@H]2COC[C@]2(CNS(C)(=O)=O)C1`, the cytotoxicity at 10 µM was -1.47%.

With `COc1cc(C)c2c(c1C)C[C@H]([C@H](C)C(=O)O)CC2`, the cytotoxicity at 10 µM was -0.95%.

For the molecule `CC(=O)NC1CCCN(Cc2ccc(-n3ccnc3)cc2)C1` (stereo unspecified), the cytotoxicity at 10 µM was -57.4%.

For `COc1cc(C2(C(=O)NCCn3ccnc3)CCCC2)ccc1C`, the cytotoxicity at 10 µM worked out at 8%.

For `Cc1nc(C)n(C2CCCN(C(=O)c3cn4c(C)cccc4n3)C2)n1` (stereo unspecified), the cytotoxicity at 10 µM was -7.72%.

With `NC(=O)CSc1ccccc1NCc1nc(C2CC2)no1`, the cytotoxicity at 10 µM was 1.12%.

As for `Cc1nn(CCC#N)c(C)c1CCC(=O)N(C)Cc1ccc(F)cc1F`, the cytotoxicity at 10 µM is -1.31%.

Consider `CNC(=O)COc1ccccc1CNC1CCc2ncnn2C1` (stereo unspecified), for which the cytotoxicity at 10 µM was -13.6%.

For the molecule `Cc1cc(-c2nnc(SCC(=O)O)n2C(C)c2ccccc2)nn1C` (stereo unspecified), the cytotoxicity at 10 µM was -1.1%.

Consider `Cc1cnc(N2CC3(CCN(S(=O)(=O)C4CC4)C3)C2)nc1`, for which the cytotoxicity at 10 µM is -109%.

In the case of `CN(C)c1ccc(-c2noc([C@@H]3CCCN3)n2)cn1`, the cytotoxicity at 10 µM is 1.73%.

With `Cc1cc(C)c2cc(CNCCCN3CCOCC3)c(=O)[nH]c2c1`, the cytotoxicity at 10 µM is -23.8%.

Regarding `Cc1[nH]c2c(F)cccc2c1CC(=O)NC1CCCCNC1=O` (stereo unspecified), the cytotoxicity at 10 µM came to 19.1%.

Take `CC(C)c1noc(C(C)N2CCN(Cc3noc(C(C)(C)C)n3)CC2)n1` (stereo unspecified): the cytotoxicity at 10 µM was -14.6%.

Regarding `Cc1cccc(-c2nc(N)nc3c2CN(C(=O)c2ccncn2)C3C)c1` (stereo unspecified), the cytotoxicity at 10 µM is 4.65%.

`Cc1n[nH]c(=O)c2c(NC(=O)CN3CCC(O)CC3)oc(C)c12`: the cytotoxicity at 10 µM turned out to be 1.17%.

As to `Cc1nc2[nH]cnc(NCCN3CCCC3)c-2n1`, the cytotoxicity at 10 µM is -12%.

Turning to `CC(C)N1CCc2c(C(=O)N3CCOCC3)nn(C)c2C1`, the cytotoxicity at 10 µM was -105%.

`O=C(Nc1ccccc1Cn1cccn1)N1CCC(N2CCCC2)C1` (stereo unspecified): the cytotoxicity at 10 µM was found to be 2.06%.

For the molecule `CC(=O)N[C@@H]1CN(Cc2ccccc2C(=O)O)C[C@H]1C(C)C`, the cytotoxicity at 10 µM was 3.15%.

In the case of `COc1ccc(C2(c3nc(-c4cccnc4)no3)CCOCC2)cc1`, the cytotoxicity at 10 µM is 13.9%.

As to `CC(C#N)CSc1ccccc1NCC(=O)Nc1ccc(F)cc1` (stereo unspecified), the cytotoxicity at 10 µM worked out at 8.19%.

Consider `CCN(C)S(=O)(=O)N1CCCC1CC(=O)c1cccs1` (stereo unspecified), for which the cytotoxicity at 10 µM was -29%.

Regarding `CN(C)CCN1CCc2ncc(CN(C)Cc3ccco3)n2CC1`, the cytotoxicity at 10 µM is -6.26%.

In the case of `CSCc1cc(F)ccc1CNCc1cccc(O)c1`, the cytotoxicity at 10 µM is -3.58%.

For the molecule `N#CC1(c2ccccc2)CCN(C(=O)C2CCCN(CC(N)=O)C2)CC1` (stereo unspecified), the cytotoxicity at 10 µM is -7.47%.

Regarding `COc1ccc(CNC(=O)CCSCc2csc(C)n2)cn1`, the cytotoxicity at 10 µM was -21.4%.

As for `CS(=O)(=O)c1cn[nH]c1C1CCCN(C(=O)Cn2cccn2)C1` (stereo unspecified), the cytotoxicity at 10 µM is -11.7%.

Turning to `Cn1ccnc1SCC(=O)NCc1ccc2c(c1)CCC(=O)N2`, the cytotoxicity at 10 µM came to 7.66%.

Regarding `Cc1ccc(C(=O)N2CCOCC3(CCN(C4CCOCC4)C3)C2)o1` (stereo unspecified), the cytotoxicity at 10 µM was -0.152%.

As for `CN(C1CCCN(c2ccccn2)C1)S(=O)(=O)N1CCOCC1` (stereo unspecified), the cytotoxicity at 10 µM stood at 8.09%.

As to `Cc1cc(C)n2cc(CN3CCC(N4CCN(C)C4=O)CC3)nc2n1`, the cytotoxicity at 10 µM was determined as 3.66%.

Turning to `CCOCCN1CCN(Cc2cccc(C(=O)N(C)C)c2)CC1`, the cytotoxicity at 10 µM was -13.5%.

Turning to `Cn1ccc(C(=O)N2CCOC3(COCCN(CC4CC4)C3)C2)n1` (stereo unspecified), the cytotoxicity at 10 µM stood at 7.61%.

Regarding `Cc1nnc(CN2CCOC(c3ccc(Cl)cc3)C2)o1` (stereo unspecified), the cytotoxicity at 10 µM amounted to 5.33%.

`Cc1ccc(C(=O)N2CCC3(CC2)c2ccccc2[C@@H](N)[C@@H]3O)c(=O)[nH]1`: the cytotoxicity at 10 µM was -2.72%.

Regarding `Cn1cnc2c1C(C(=O)N1CCOCC1)N(C(=O)c1ccccc1)CC2` (stereo unspecified), the cytotoxicity at 10 µM was -0.388%.

On to `COC(=O)COn1c(OC)nc2ccccc2c1=O`, for which the cytotoxicity at 10 µM was -4.73%.

For `O=C(Cn1ccnc1)N1CC[C@H](Oc2cccc(F)c2)[C@@H](O)CC1`, the cytotoxicity at 10 µM was -0.59%.

Regarding `OCC(O)CSCc1nnc(-c2ccc(Cl)cc2)o1` (stereo unspecified), the cytotoxicity at 10 µM stood at 10.8%.

For `Cc1noc([C@@]23CCO[C@@H]2CCN(C(=O)c2ccsc2)C3)n1`, the cytotoxicity at 10 µM was 9.1%.

On to `Cc1nccn1C1CCCN(C(=O)c2ccc3c(c2)nnn3C)C1` (stereo unspecified), for which the cytotoxicity at 10 µM is -7.89%.

Take `CC(C)[C@@H]1CN(S(=O)(=O)c2cccc(C(=O)O)c2)C[C@H]1N(C)C`: the cytotoxicity at 10 µM is -39.1%.

Take `COCC1CN(c2ccc(C)nn2)Cc2cnn(C)c21` (stereo unspecified): the cytotoxicity at 10 µM was found to be 11.7%.

Regarding `CN(C)CCOc1ccc(N(C)S(=O)(=O)c2cnn(C)c2)cc1`, the cytotoxicity at 10 µM is -13.3%.

As to `CN1CCN(Cc2n[nH]c(=O)n2CC2CCCCC2)CC1`, the cytotoxicity at 10 µM was -47.9%.

As to `O=C(CNc1cc(Br)ccc1Br)NC1CCS(=O)(=O)C1` (stereo unspecified), the cytotoxicity at 10 µM was -5.88%.

Turning to `CCCN1CC2(CCN(C)CC2)CC1C(=O)NCCn1cc(C)cn1` (stereo unspecified), the cytotoxicity at 10 µM is -22.9%.

On to `Cc1ncsc1-c1nnc(C2CCN(Cc3ccccc3Cl)CC2)o1`, for which the cytotoxicity at 10 µM is -6.86%.

Turning to `CC(C)N1CCC(CC(=O)N2CCC(C(O)c3nccn3C)CC2)CC1` (stereo unspecified), the cytotoxicity at 10 µM was -0.153%.

For the molecule `CC(=O)N[C@@H]1CN(C(=O)c2ccoc2)C[C@H]1c1ccc(C)cc1`, the cytotoxicity at 10 µM was 16.2%.

Regarding `O=C(CC1Cn2ncnc2NC1=O)Nc1ccccc1` (stereo unspecified), the cytotoxicity at 10 µM is 6.11%.

On to `Cc1cnccc1N1CCCN(C(=O)CCCc2cn[nH]c2)CC1`, for which the cytotoxicity at 10 µM is -30.3%.

Turning to `Cc1cc(C2CCCN2C(=O)COc2ccc(CC#N)cc2)on1` (stereo unspecified), the cytotoxicity at 10 µM is -49.6%.

Regarding `CCc1nc(NC(=O)Cc2csc(-c3nnc[nH]3)n2)sc1C`, the cytotoxicity at 10 µM was -45.1%.

Consider `COc1ncccc1CNc1snc(Cl)c1C#N`, for which the cytotoxicity at 10 µM was 10.2%.

As for `Nc1cc(N2CCCC(COc3ccc(F)cc3)C2)nc(N)n1` (stereo unspecified), the cytotoxicity at 10 µM was -7.58%.

As to `CSCC(=O)NC1(c2cccc(Cl)c2)CC1`, the cytotoxicity at 10 µM is -1.54%.

With `CC(C)c1ncc(CN2CCC(c3n[nH]cc3C(=O)N(C)C)C2)cn1` (stereo unspecified), the cytotoxicity at 10 µM was determined as 2.27%.

Consider `c1csc(-c2cc(CN3CCN(c4cnccn4)CC3)no2)c1`, for which the cytotoxicity at 10 µM was -0.523%.

With `c1cc(CN2CCCCC2c2ccc(Nc3cnccn3)nc2)ccn1` (stereo unspecified), the cytotoxicity at 10 µM is 7.38%.

For the molecule `CN1CCCN(c2nc3c(cnn3C(C)(C)C)c(=O)[nH]2)CC1`, the cytotoxicity at 10 µM is -11.9%.

Take `Cc1cc(=O)n(CC(=O)NCCC(C)C)c(-c2cccc(Cl)c2)n1`: the cytotoxicity at 10 µM is -2.32%.

Consider `C[C@@H]1C[C@@H]2CCN(C(=O)c3cnccn3)C[C@H]2O1`, for which the cytotoxicity at 10 µM was -10.6%.

Regarding `CCN1CC2(CCN(CCOCCO)CC2)CC(c2ccccc2)C1=O` (stereo unspecified), the cytotoxicity at 10 µM stood at 42.4%.

On to `O=C(O)c1ccccc1-n1cc(CN2CCOC(c3cc[nH]n3)C2)cn1` (stereo unspecified), for which the cytotoxicity at 10 µM was determined as 3.33%.

As to `Cn1ccnc1CN1CCCN(C(=O)COC2CCCCC2)CC1`, the cytotoxicity at 10 µM is -23.9%.

With `Cc1nc(C)c(COc2ccc(S(=O)(=O)N(C)C)cc2)s1`, the cytotoxicity at 10 µM is -0.242%.

Regarding `CCN(C(=O)NCCc1cccc(F)c1F)C(C)CS(C)(=O)=O` (stereo unspecified), the cytotoxicity at 10 µM was found to be 11.9%.

Consider `COCCC(=O)N1Cc2[nH]nc(COc3cccnc3)c2C1`, for which the cytotoxicity at 10 µM was -2.97%.

`Cc1noc(C2CCC3(CCN(C(=O)c4ccnnc4)CC3)O2)n1` (stereo unspecified): the cytotoxicity at 10 µM was determined as 6.69%.

As to `Cc1nccc(CNS(=O)(=O)N2CCCC2c2ccc(C)o2)n1` (stereo unspecified), the cytotoxicity at 10 µM is -5.88%.

With `CC(C)N(C)Cc1cncc2c1CCN(C(=O)c1ccccc1F)C2`, the cytotoxicity at 10 µM amounted to 2.35%.

Take `COc1ccc(OC)c(C2CC(=O)Nc3nc(N4CCOCC4)sc32)c1` (stereo unspecified): the cytotoxicity at 10 µM is 14.3%.

On to `CC(=O)OC1CN(c2nc3c(C(F)(F)F)cccc3s2)C1`, for which the cytotoxicity at 10 µM was -5.17%.

Take `Cc1ccc(OCC2CCCN(CC3CCOCC3)C2)cc1` (stereo unspecified): the cytotoxicity at 10 µM is 16.1%.

With `CCC(c1ccccc1)N1CCN(CCO)CC1` (stereo unspecified), the cytotoxicity at 10 µM is -1.19%.

Turning to `CN1C(=O)CC(c2cnn(C)c2)C12CCN(C(=O)c1cccn1C)CC2` (stereo unspecified), the cytotoxicity at 10 µM is -74%.

Regarding `CNc1ccc(C)cc1C(=O)N1CCCC2(CCNC2)C1` (stereo unspecified), the cytotoxicity at 10 µM is -6.63%.

As for `COC(=O)c1ccccc1C(=O)N(CCN(C)C)Cc1sccc1C`, the cytotoxicity at 10 µM was -129%.

`O=C(C(c1ccccc1)S(=O)(=O)c1ccccn1)N1CCCCC1` (stereo unspecified): the cytotoxicity at 10 µM worked out at 5.7%.

Regarding `COc1cc(OC)cc(C(=O)NCC(c2cccn2C)N2CCCC2)c1` (stereo unspecified), the cytotoxicity at 10 µM was found to be 11.2%.
